Test results reported in ChEMBL document CHEMBL1955761, “Privileged scaffolds or promiscuous binders: a comparative study on rhodanines and related heterocycles in medicinal chemistry” (J Med Chem, 2012).
The source made the active and inactive calls.

What was measured:
Escherichia coli [1] = experiment: Inhibition of Escherichia coli MurA using PEP as substrate assessed as inorganic phosphate release at 25 uM preincubated for 10 mins measured after 60 mins […]
Escherichia coli [2] = experiment: Inhibition of Escherichia coli MetAP at 10 uM after 15 mins by fluorescence analysis
Dengue virus = experiment: Inhibition of Dengue virus NS2B-NS3 protease using Abz-NleKRRS-3-(NO2)Y as substrate at 50 uM preincubated for 15 mins measured every sec for 15 mins by fluorimetric analysis
Prothrombin (Bos taurus) = Prothrombin (Bos taurus) (UniProt P00735); experiment: Inhibition of bovine plasma thrombin using Boc-Val-Pro-Arg-AMC as substrate at 25 uM preincubated for 15 mins measured after 10 mins by fluorimetric assay
Outline: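 Purchased bovine plasma thrombin at 10 nM final, preincubated 15 min with 25 μM inhibitor; reaction started with 50 μM substrate. Buffer 50 mM Tris-HCl pH 7.5, 150 mM NaCl, 0.05% Tween 20. Triplicate, averaged.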

inhibition (Escherichia coli [1]) | inhibition (Escherichia coli [2]) | inhibition (Dengue virus) | inhibition (Prothrombin (Bos taurus)) | Structure (SMILES)
inactive | 12% | 35% | 17% | O=C1NC(=S)N/C1=C\c1ccccc1
18% | inactive | 14% | 18% | O=C1NC(=O)/C(=C/c2c(F)c(F)c(F)c(F)c2F)N1
77% | inactive | 55% | 22% | O=C1NC(=S)N/C1=C\c1c[nH]c2ccccc12
inactive | inactive | inactive | inactive | O=C1NC(=S)N[C@H]1Cc1ccc(O)cc1
31% | inactive | 44% | 11% | O=C1NC(=S)N/C1=C\c1sccc1Br
inactive | inactive | inactive | inactive | O=C1CNC(=O)N1
inactive | inactive | 13% | 28% | O=C1NC(=O)/C(=C/c2ccc(Cl)cc2Cl)S1
32% | 15% | 46% | 27% | O=C1NC(=S)N/C1=C\c1ccc2ccccc2c1
18% | inactive | 46% | 31% | CC(=O)n1cc(/C=C2\SC(=S)NC2=O)c2ccccc21
57% | 83% | 29% | 30% | O=C1NC(=S)N/C1=C\c1cnc[nH]1
43% | 28% | 43% | 18% | O=C1NC(=S)N/C1=C1/CCOc2ccccc21
21% | 15% | 28% | 12% | O=C1NC(=S)N/C1=C\c1cccc(O)c1
inactive | inactive | 25% | inactive | O=C1NC(=O)/C(=C/C2CCCCC2)S1
62% | 12% | 51% | 20% | COc1ccc(/C=C/C=C2\SC(=S)NC2=O)cc1
inactive | inactive | 12% | inactive | O=C1NC(=O)/C(=C/c2c(F)c(F)c(F)c(F)c2F)S1
12% | inactive | inactive | inactive | CC(=O)N1C(=S)NC(=O)[C@@H]1CCCCN
15% | inactive | 44% | 23% | O=C1NC(=S)N/C1=C\c1cc2ccccc2[nH]1
19% | inactive | 46% | 19% | O=C1NC(=S)N/C1=C\c1sccc1Cl
57% | 11% | 42% | 15% | O=C1NC(=S)N/C1=C\c1cc(Br)cs1
inactive | inactive | 44% | 26% | O=C1NC(=S)S/C1=C\c1c[nH]c2ccccc12
inactive | inactive | inactive | inactive | CC(=O)N1C(=S)NC(=O)[C@@H]1Cc1c[nH]c2ccccc12
22% | inactive | 46% | 14% | O=C1NC(=S)N/C1=C\c1ccco1
inactive | 13% | 16% | 23% | COc1ccc(/C=C2\SC(=O)NC2=O)cc1OC
12% | inactive | 23% | 11% | O=C1NC(=O)/C(=C/c2sccc2Cl)S1
94% | 14% | 26% | 28% | O=C1NC(=S)S/C1=C\C=C\c1ccco1
15% | inactive | 36% | 21% | CN(C)c1ccc(/C=C2\SC(=S)NC2=O)cc1
11% | inactive | inactive | inactive | O=C1NC(=S)SC1Cc1ccccc1 (stereo not given)
inactive | inactive | 50% | 13% | COc1ccc(/C=C2\NC(=S)NC2=O)cc1

inhibition (Escherichia coli [1]) | inhibition (Escherichia coli [2]) | inhibition (Dengue virus) | inhibition (Prothrombin (Bos taurus)) | Structure (SMILES)
75% | 10% | 46% | 17% | O=C1NC(=S)N/C1=C\c1ccc(Br)s1
63% | 73% | 15% | inactive | O=C1NC(=S)NC1Cc1ccc(O)c(O)c1 (stereo not given)
20% | inactive | inactive | inactive | CC(C)C[C@@H]1NC(=S)NC1=O
inactive | inactive | inactive | inactive | O=C1NC(=S)NC1Cc1cccs1 (stereo not given)
16% | inactive | 50% | 22% | Cn1cc(/C=C2\NC(=S)NC2=O)c2ccccc21
inactive | inactive | 27% | 12% | O=C1NC(=O)/C(=C/c2cccc(O)c2)N1
inactive | inactive | 50% | 29% | COc1ccc(/C=C2\SC(=S)NC2=O)cc1OC
inactive | inactive | 29% | 16% | CN(C)c1ccc(/C=C2\NC(=O)NC2=O)cc1
inactive | inactive | inactive | 11% | Nc1ccc(/C=C2\SC(=S)NC2=O)cc1
70% | 100% | 37% | 32% | O=C1NC(=O)/C(=C/c2ccc(O)c(O)c2)N1
10% | 17% | 18% | inactive | CCCC/C=C/C1SC(=S)NC1=O (stereo not given)
18% | 18% | 53% | 31% | O=C1NC(=S)S/C1=C\c1cnc[nH]1
inactive | inactive | inactive | inactive | O=C1NC(=O)[C@@H](Cc2ccccc2)N1
19% | 12% | inactive | inactive | CC(=O)N1C(=S)NC(=O)[C@@H]1Cc1ccccc1
inactive | inactive | inactive | 19% | O=C1NC(=O)/C(=C/c2ccc3ccccc3c2)S1
13% | 95% | 47% | 38% | O=C1NC(=S)N/C1=C\c1ccccn1
inactive | inactive | 14% | inactive | O=C1CSC(=S)N1
77% | 19% | inactive | 14% | CCC/C=C/C1NC(=S)NC1=O (stereo not given)
10% | inactive | 25% | 23% | O=C1NC(=O)/C(=C/c2ccco2)N1
10% | 18% | 28% | 15% | COc1cccc(/C=C2\NC(=S)NC2=O)c1
100% | inactive | 19% | 27% | COc1cc(/C=C2\SC(=O)NC2=O)ccc1O
88% | inactive | 23% | 11% | CCC/C=C/C1SC(=S)NC1=O (stereo not given)
65% | 11% | 46% | 25% | O=C1NC(=S)S/C1=C\c1ccc([N+](=O)[O-])cc1
24% | 12% | inactive | 24% | O=C1NC(=O)/C(=C/C=C/c2ccco2)S1
30% | 11% | 11% | 24% | O=C1NC(=O)/C(=C/c2cccs2)S1
inactive | inactive | 18% | inactive | COc1ccc(/C=C2\NC(=O)NC2=O)cc1OC
inactive | 10% | 26% | 23% | O=C1NC(=O)/C(=C/c2c[nH]c3ccccc23)S1
